What all share (conditions): in vivo, iv
In data set [1] the test system is Mus musculus. Kind of data set: Biodistribution of labeled B72.3-chelator conjugate(DTPA isothiocynates) in nude mice bearing LS174T tumors, in kidney, administered intravenously expressed as % of injected dose of indium-111 per gram of tissue. In kind it is ADME, organism-based. In outline: (§1)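 Female athymic nu/nu mice (BALB/c background) were given 5×10^6 A375 melanoma cells (antigen-negative) s.c. in the left flank, then 14 days later 1.25×10^6 LS174T colorectal cells (antigen-positive) in the right flank. After a further 7–14 days, with tumors at 100–500 mg, mice were randomized and given 2.0 μg indium-111-labeled B72.3 conjugate in saline i.v. by tail vein. At 48 h, tissues were weighed and gamma-counted, and activity was expressed as % of counted injectate per gram.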

For data set [2], the system named is Mus musculus. As to the kind of experiment: Biodistribution of labeled B72.3-chelator conjugate(DTPA isothiocynates) in Nude mice bearing LS174T tumors, in liver, administered intravenously expressed as % of injected dose of indium-111 per gram of tissue. It is filed as ADME, organism-based. In outline: as §1
For data set [3], the system named is Mus musculus. As to the kind of experiment: Biodistribution of labeled B72.3-chelator conjugate(DTPA isothiocynates) in Nude mice bearing LS174T tumor (Ag+), administered intravenously expressed as % of injected dose of indium-111 per gram of tissue. It is filed as ADME, organism-based. In outline: as §1
Data set [4] relates to Mus musculus. As to the kind of experiment: Biodistribution of labeled B72.3-chelator conjugate(DTPA isothiocynates) in Nude mice bearing LS174T tumors, in lungs, administered intravenously expressed as % of injected dose of indium-111 per gram of tissue. It is filed as ADME, organism-based, Lung. The method in brief:
as §1

The test system of data set [5] is Mus musculus. As to the kind of experiment: Biodistribution of labeled B72.3-chelator conjugate(DTPA isothiocynates) in Nude mice bearing LS174T tumors, in spleen, administered intravenously expressed as % of injected dose of indium-111 per gram of tissue. In kind it is ADME, organism-based. The method in brief:
as §1

Data set [6] relates to Mus musculus. As to the kind of experiment: Biodistribution of labeled B72.3-chelator conjugate (DTPA isothiocynates) in Nude mice bearing LS174T tumors, in blood, administered intravenously expressed as % of injected dose of indium-111 per gram of tissue. In kind it is ADME, organism-based. The method in brief:
as §1

For data set [7], the system named is Mus musculus. Kind of data set: Biodistribution of labeled B72.3-chelator conjugate (DTPA amide) in Nude mice bearing LS174T tumor (Ag+), administered intravenously expressed as % of injected dose of indium-111 per gram of tissue. It is filed as ADME, organism-based.
For data set [8], the system named is Mus musculus. As to the kind of experiment: Biodistribution of labeled B72.3-chelator conjugate(DTPA amide) in Nude mice bearing LS174T tumor (Ag-), administered intravenously expressed as % of injected dose of indium-111 per gram of tissue. It is filed as ADME, organism-based.
The subject of data set [9] is Mus musculus. Kind of data set: Biodistribution of labeled B72.3-chelator conjugate(DTPA amide) in nude mice bearing LS174T tumors, in kidney, administered intravenously expressed as % of injected dose of indium-111 per gram of tissue. In kind it is ADME, organism-based.
The subject of data set [10] is Mus musculus. As to the kind of experiment: Biodistribution of labeled B72.3-chelator conjugate(DTPA amide)s in Nude mice bearing LS174T tumors, in lungs, administered intravenously expressed as % of injected dose of indium-111 per gram of tissue. In kind it is ADME, organism-based, Lung.
For data set [11], the system named is Mus musculus. Kind of data set: Biodistribution of labeled B72.3-chelator conjugate in Nude mice bearing LS174T tumors, in liver, administered intravenously expressed as % of injected dose of indium-111 per gram of tissue.
Data set [12] concerns Mus musculus. Kind of data set: Biodistribution of labeled B72.3-chelator conjugate(DTPA amide) in Nude mice bearing LS174T tumors, in blood, administered intravenously expressed as % of injected dose of indium-111 per gram of tissue. In kind it is ADME, organism-based.
Data set [13] has as its system Mus musculus. Kind of data set: Biodistribution of labeled B72.3-chelator conjugate(DTPA amide) in Nude mice bearing LS174T tumors, in spleen, administered intravenously expressed as % of injected dose of indium-111 per gram of tissue. It is filed as ADME, organism-based.
Data set [14] concerns Mus musculus. Kind of data set: Biodistribution of labeled B72.3-chelator conjugate(EDTA isothiocynates) in nude mice bearing LS174T tumors, in kidney, administered intravenously expressed as % of injected dose of indium-111 per gram of tissue. In kind it is ADME, organism-based. The method in brief: as §1
In data set [15] the test system is Mus musculus. Kind of data set: Biodistribution of labeled B72.3-chelator conjugatec in Nude mice bearing LS174T tumor (Ag+), administered intravenously expressed as % of injected dose of indium-111 per gram of tissue. In kind it is ADME, organism-based.
Data set [16] deals with Mus musculus. As to the kind of experiment: Biodistribution of labeled B72.3-chelator conjugate(EDTA isothiocynates) in Nude mice bearing LS174T tumors, in lungs, administered intravenously expressed as % of injected dose of indium-111 per gram of tissue. It is filed as ADME, organism-based, Lung. In outline:
as §1

The test system of data set [17] is Mus musculus. Kind of data set: Biodistribution of labeled B72.3-chelator conjugate(EDTA isothiocynates) in Nude mice bearing LS174T tumors, in liver, administered intravenously expressed as % of injected dose of indium-111 per gram of tissue. In kind it is ADME, organism-based. The method in brief:
as §1

Data set [18] has as its system Mus musculus. Kind of data set: Biodistribution of labeled B72.3-chelator conjugate (EDTA isothiocynates) in Nude mice bearing LS174T tumors, in blood, administered intravenously expressed as % of injected dose of indium-111 per gram of tissue. In kind it is ADME, organism-based. In outline: as §1
Data set [19] has as its system Mus musculus. Kind of data set: Biodistribution of labeled B72.3-chelator conjugate(EDTA isothiocynates) in Nude mice bearing LS174T tumors, in spleen, administered intravenously expressed as % of injected dose of indium-111 per gram of tissue. It is filed as ADME, organism-based. In outline: as §1
In data set [20] the test system is Mus musculus. As to the kind of experiment: Biodistribution of labeled B72.3-chelator conjugate(DTPA amide) in Nude mice bearing LS174T tumor (Ag+), administered intravenously expressed as % of injected dose of indium-111 per gram of tissue. It is filed as ADME, organism-based.
Data set [21] deals with Mus musculus. As to the kind of experiment: Biodistribution of labeled B72.3-chelator conjugate (DTPA amide) in Nude mice bearing LS174T tumors, in blood, administered intravenously expressed as % of injected dose of indium-111 per gram of tissue. It is filed as ADME, organism-based.

SMILES strings stand for the structures. Values joined by “and” are separate entries in the source; they are usually repeats but may differ in a detail not shown here. Identical values can stand only once.

On to `Nc1ccc(CC(CN(CCN(CC(=O)O)CC(=O)O)CC(=O)O)N(CC(=O)O)CC(=O)O)cc1` (stereo not given), for which the Biodistribution in the data set on Mus musculus [1] is given as 8.99%; in the data set on Mus musculus [2], 9.09%; in the data set on Mus musculus [3] it was 25.94%; in the data set on Mus musculus [4] it was 9.94%; with Mus musculus [5] it was 5.03%; with Mus musculus [6], 18.37%.

Take `O=C(O)CN(CCN(CC(=O)O)C(Cc1ccc(N=C=S)cc1)C(=O)O)CC(=O)O` (stereo not given): the Biodistribution is 21.1% in the data set on Mus musculus [7]; 5.2% in the data set on Mus musculus [8]; 5.9% in the data set on Mus musculus [9]; 5.5% with Mus musculus [10]; 6.1% with Mus musculus [11]; 12.1% in the data set with Mus musculus [12]. The molecule further registered a Biodistribution in the data set on Mus musculus [13] of 3.9%.

`Nc1ccc(CC(CN(CC(=O)O)CC(=O)O)N(CC(=O)O)CC(=O)O)cc1` (stereo not given): the Biodistribution in the data set on Mus musculus [14] is recorded as 16.91%; in the data set on Mus musculus [15], 20.82%; in the data set on Mus musculus [16] it was 9.19%; with Mus musculus [17] it was 14.26%; in the data set on Mus musculus [18], 19.82%; in the data set with Mus musculus [19], 11.68%.

Regarding `O=C(O)CN(CCN(CC(=O)O)CC(=O)O)CCN(CC(=O)O)C(Cc1ccc(N=C=S)cc1)C(=O)O` (stereo not given), the Biodistribution turned out to be 19.5% in the data set with Mus musculus [7]; 4.1% with Mus musculus [8]; 2.3% in the data set on Mus musculus [9]; 4.1% in the data set with Mus musculus [10]; 6.9% with Mus musculus [11]; 8.9% with Mus musculus [12]. In the data set on Mus musculus [13], this molecule registered a Biodistribution of 4%.

Regarding `O=C(O)CN(CCN(CC(=O)O)CC(=O)O)CCN(CC(=O)O)CC(=O)O` [PENTETIC ACID], the Biodistribution is 18.97% with Mus musculus [7]; 6.23% with Mus musculus [8]; 17.14% and 12.64% with Mus musculus [9]; 6.3% and 6.15% with Mus musculus [10]; 42.22% with Mus musculus [20]; 11.23% in the data set with Mus musculus [21]. The Biodistribution was 17.2% and 19.39% in the data set on Mus musculus [11]; 10.67% with Mus musculus [12]; 9.14% and 12.12% in the data set on Mus musculus [13].

The record behind these values is ChEMBL document CHEMBL1124329, “Synthesis of novel bifunctional chelators and their use in preparing monoclonal antibody conjugates for tumor targeting” (J Med Chem, 1989).
